Data set [1] is described as follows: Microsomal stability in mouse liver microsomes assessed as half life. The data set is classed as ADME, Microsome. For orientation: Liver microsomes are vesicles of endoplasmic reticulum, rich in cytochrome P450 enzymes.
The nature of data set [2]: Stability in rat plasma assessed as parent compound remaining at 1 uM and measured at 120 mins by LC-MS/MS analysis. The data set is classed as ADME, cell-free. The note with it: 2 h. In a few lines:
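Plasma from human, rat and mouse; percent parent remaining at 120 min.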

The test system of data set [3] is Mus musculus. The data set is described as follows: Anti-asthmatic activity against OVA/Aspergillus-sensitized protease-mediated C57BL/6J mouse model allergic asthma assessed as reduction in neutrophils in BAL fluid at 10 mg/kg,ip followed by 0.5 hrs OVA challenge and measured after 48 hrs. The data set is classed as functional, organism-based. The settings on record: time 48.5 hrs.

In the next data set the test system is HepG2. The data set is described as follows: Cytotoxicity in human HepG2 cells assessed as reduction in cell viability. In kind it is toxicity, cell-based.
The nature of data set [4]: Selectivity ratio, ratio of IC50 for displacement of fluorescent tracer 4-(4-(1-(4-(1-(6-(3-carboxylato-4-(3-iminio-3H-xanthen-9-yl)benzamido)hexyl)-4,5-dihydro-1H-pyrrol-3-yl)butyl)piperidin-1-ium-4-yl)phenyl)-7-(4-(trifluoromethyl)phenyl)-2-naphthoate from mouse P2Y14R stably expressed in human HEK293 cells to IC50 for displacement of fluorescent tracer 4-(4-(1-(4-(1-(6-(3-carboxylato-4-(3-iminio-3H-xanthen-9-yl)benzamido)hexyl)-4,5-dihydro-1H-pyrrol-3-yl)butyl)piperidin-1-ium-4-yl)phenyl)-7-(4-(trifluoromethyl)phenyl)-2-naphthoate from human P2Y14R stably expressed in CHO cells. The data set is classed as cell-based.

For data set [5], the system named is Mus musculus. The data set is described as follows: Anti-asthmatic activity against OVA/Aspergillus-sensitized protease-mediated C57BL/6J mouse model allergic asthma assessed as reduction in macrophages in BAL fluid at 10 mg/kg,ip followed by 0.5 hrs OVA challenge and measured after 48 hrs. The data set is classed as functional, organism-based. The settings on record: time 48.5 hrs.

Data set [6] deals with Mus musculus. The data set is described as follows: Antiallodynic activity in CCI surgery neuropathic pain Hsd:ICR mouse model assessed as reversal of mechano-allodynia by measuring paw withdrawal threshold at 10 micromol/kg,ip and measured at 0.5 hrs by von frey test. In kind it is functional, organism-based. The note with it: dose 10.0 µmol/kg. In a few lines: (§1)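 CCI neuropathic pain in adult male Hsd:ICR (CD-1) mice (20–30 g). Single i.p. injection on day 7 after sciatic nerve constriction, at peak pain. Vehicle 10% (Kolliphor HS 15:DMSO 5:95) in saline, 0.2 mL. Paw withdrawal threshold by von Frey filaments on ipsilateral and contralateral hindpaws. Mean ± SD; two-way ANOVA with Dunnett's test versus day 0 and day 7.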

Data set [7] in a line: Microsomal stability in human liver microsomes assessed as half life. The data set is classed as ADME, Microsome.
The nature of data set [8]: Lipophilicity, log D of compound at pH 7.4 incubated for 20 hrs by HPLC analysis. The data set is classed as physicochemical. The settings on record: buffer.
Data set [9] is described as follows: Cmax in Wistar rat plasma at 10 mg/kg, ip and measured upto 24 hrs. The data set is classed as ADME, organism-based. Also noted: time < 24 hrs, dose 10 mg/kg, route ip.
For data set [10], the target named is 5-hydroxytryptamine receptor 1B (Homo sapiens, UniProt P28222). The data set is described as follows: Displacement of [3H]-5-CT from human 5-HT1B receptor assessed as inhibition constant by radioligand displacement assay. For orientation: Loss of bound radioactivity is the signal in a displacement assay; it reports binding, not function.
For data set [11], the system named is Mus musculus. The data set is described as follows: Antiallodynic activity in CCI surgery neuropathic pain Hsd:ICR mouse model assessed as reversal of mechano-allodynia by measuring paw withdrawal threshold at 10 micromol/kg,ip and measured upto 5 days by von frey test. The note with it: dose 10.0 µmol/kg, time <= 5.0 day. The data set is classed as functional, organism-based. In a few lines:
as §1

Data set [12] is described as follows: Protein binding in rat plasma assessed as bound fraction. In kind it is ADME, cell-free.
Data set [13] deals with T1, P2Y purinoceptor 14 (Mus musculus, UniProt Q9ESG6).
T1 sequence (Q9ESG6 whole entry): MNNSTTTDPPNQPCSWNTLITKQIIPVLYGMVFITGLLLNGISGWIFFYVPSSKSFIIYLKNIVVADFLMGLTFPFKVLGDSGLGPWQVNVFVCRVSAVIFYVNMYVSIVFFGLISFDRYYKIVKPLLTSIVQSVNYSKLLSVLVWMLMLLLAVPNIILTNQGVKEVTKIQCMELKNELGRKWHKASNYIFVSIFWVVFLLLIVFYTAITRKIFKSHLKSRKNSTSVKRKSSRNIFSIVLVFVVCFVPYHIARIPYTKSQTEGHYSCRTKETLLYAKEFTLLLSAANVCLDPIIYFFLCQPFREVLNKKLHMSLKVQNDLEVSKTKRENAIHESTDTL
The data set is described as follows: Displacement of fluorescent tracer 4-(4-(1-(4-(1-(6-(3-carboxylato-4-(3-iminio-3H-xanthen-9-yl)benzamido)hexyl)-4,5-dihydro-1H-pyrrol-3-yl)butyl)piperidin-1-ium-4-yl)phenyl)-7-(4-(trifluoromethyl)phenyl)-2-naphthoate from mouse P2Y14R stably expressed in human HEK293 cells by flow cytometry. The data set is classed as cell-based. In a few lines: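 Whole-cell competitive binding: CHO cells expressing hP2Y14R (or HEK-293 cells expressing mP2Y14R) incubated with AlexaFluor488-labelled antagonist tracer at 20 nM. […] Ki derived by dividing IC50 by 1.72.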
A general note: A flow cytometer gives signals particle by particle.

A short description of data set [14]: Protein binding in human plasma assessed as bound fraction. In kind it is ADME, cell-free.
The nature of data set [15]: Acute toxicity in Wistar rat assessed as mortality at 1 to 10 mg/kg, ip and measured upto 24 hrs. The data set is classed as organism-based. The settings on record: in vivo, dose 1-10 mg/kg. The method in brief: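 Male Wistar rats; single dose at 1, 3 or 10 mg/kg i.p., or 0.5 mg/kg i.v. Animals were watched for mortality and morbidity over the experimental period, in the course of a plasma pharmacokinetic study.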

Data set [16] has as its target T2, P2Y purinoceptor 14 (Homo sapiens, UniProt Q15391).
T2 sequence (Q15391 whole entry): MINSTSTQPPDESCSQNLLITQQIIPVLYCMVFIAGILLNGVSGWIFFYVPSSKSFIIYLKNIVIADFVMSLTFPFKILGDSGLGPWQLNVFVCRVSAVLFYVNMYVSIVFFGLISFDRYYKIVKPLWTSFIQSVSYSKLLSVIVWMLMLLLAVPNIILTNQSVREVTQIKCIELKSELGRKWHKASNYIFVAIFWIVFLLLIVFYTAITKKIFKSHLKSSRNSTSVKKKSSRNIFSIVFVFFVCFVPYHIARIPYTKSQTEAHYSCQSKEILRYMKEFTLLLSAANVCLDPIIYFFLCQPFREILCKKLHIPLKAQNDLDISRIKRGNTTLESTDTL
The data set is described as follows: Displacement of fluorescent tracer 4-(4-(1-(4-(1-(6-(3-carboxylato-4-(3-iminio-3H-xanthen-9-yl)benzamido)hexyl)-4,5-dihydro-1H-pyrrol-3-yl)butyl)piperidin-1-ium-4-yl)phenyl)-7-(4-(trifluoromethyl)phenyl)-2-naphthoate from human P2Y14R stably expressed in CHO cells by flow cytometry. In kind it is cell-based. In a few lines: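 Whole-cell competitive binding: CHO cells expressing hP2Y14R (or HEK-293 cells expressing mP2Y14R) incubated with AlexaFluor488-labelled antagonist tracer at 20 nM.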

Data set [17] has as its system Mus musculus. The data set is described as follows: Protection against cardiac ischemia/reperfusion induced C57BL/6J mouse injury model assessed as reduction in infarct size at 2 mg/kg, sc prior to 0.5 hrs of myocardial ischemia and 48 h of reperfusion (Rvb= 26.4%). The data set is classed as functional. Also noted: scale not given: the % may be the effect or the level left. The note with it: time 48.5 hrs.

The nature of data set [18]: Protein binding in mouse plasma assessed as bound fraction. In kind it is ADME, cell-free.

The source made the active and inactive calls. Where only a bound is given, the exact number is not on record here.

5-hydroxytryptamine receptor 1B, sequence (P28222 whole entry): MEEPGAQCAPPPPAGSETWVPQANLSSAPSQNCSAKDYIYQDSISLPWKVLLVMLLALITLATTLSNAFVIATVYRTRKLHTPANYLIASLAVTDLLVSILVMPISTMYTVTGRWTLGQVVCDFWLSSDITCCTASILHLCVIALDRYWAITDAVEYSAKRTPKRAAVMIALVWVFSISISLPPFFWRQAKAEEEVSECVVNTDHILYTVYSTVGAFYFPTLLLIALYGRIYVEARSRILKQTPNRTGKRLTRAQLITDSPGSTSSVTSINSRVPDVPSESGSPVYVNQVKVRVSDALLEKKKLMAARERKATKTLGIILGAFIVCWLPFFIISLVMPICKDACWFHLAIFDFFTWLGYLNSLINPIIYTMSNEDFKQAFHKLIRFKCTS

`O=C(O)c1cc(-c2ccc([C@]3(O)[C@@H]4CNC[C@H]3C4)cc2)c2ccc(-c3ccc(C(F)(F)F)cc3)cc2c1`: the t1/2 in data set [1] is 5.92 h; in data set [7], above 6.67 h. For the same compound, the Stability in [2] is recorded as 81.3%. Further, the result with Mus musculus [3] and in the data set on Mus musculus [5] was inactive. Moreover, the 50% inhibitory concentration (IC50) with HepG2 was found to be 32.6 µM; on P2Y purinoceptor 14 [13] it was 0.0048 µM; on P2Y purinoceptor 14 [16] it was 0.00592 µM. In addition, in data set [4], the Ratio IC50 came out at 0.811. Also, the result in the data set on Mus musculus [6] and in the data set with Mus musculus [11] was Active. In data set [8], this compound gave a logD at 20 h of 1.2. This compound also registered a Cmax in data set [9] of 4 µM. The Ki in [10] was determined as 6 µM. The PPB in [12] was determined as 99.48%; in data set [14], 99.3%; in [18], 99.86%. Besides, the Activity result in data set [15] is listed as “Non-Toxic”; in the data set with Mus musculus [17], 31.8%.

A word on the IC50: it is the concentration needed to halve the response being measured. For orientation: logD means lipophilicity at a set pH, counting ionised and neutral species. The term Cmax denotes the highest concentration seen after dosing. The Ki is a dissociation constant, usually derived from enzyme kinetics or from competition with a known ligand.
